Measured values published in ChEMBL document CHEMBL4334455, “Synthesis of Usnic Acid Derivatives and Evaluation of Their Antiproliferative Activity against Cancer Cells” (J Nat Prod, 2019).
The source made the active and inactive calls. No cut-off for these calls is given here.

Key:
[1] = Cytotoxicity against human HDFa cells assessed as reduction in cell viability after 48 hrs by MTT assay; type: cell-based
Method in brief: (§1)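 Cells seeded at 4 × 10³/well for 24 h runs and for PC-3, or 2 × 10³/well for MCF-7 and HeLa 48 h runs, and attached overnight. Medium replaced with compound-containing medium for 24 or 48 h. MTT (4 mg mL⁻¹) added for the final 3 h, formazan dissolved in DMSO, absorbance read at 570 nm (reference 660 nm). IC₅₀ calculated from at least three independent experiments in duplicate, mean ± SE.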

[2] = test system: MCF7; assay: Induction of cell cycle arrest in human MCF7 cells assessed as accumulation of cells at G2/M phase at 8.7 uM after 24 hrs by Propidium iodide staining based flow cytometric analysis (reference value: 27 +/- 2.97%); type: functional
[3] = test system: MCF7; assay: Induction of vacuolization in human MCF7 cells at 8.7 uM after 24 hrs in presence of 50 uM dynamin inhibitor, dynasore by light microscopic analysis; type: functional, cell-based
[4] = test system: MCF7; assay: Induction of apoptosis in human MCF7 cells assessed as increase in Bax level at 2.9 uM after 24 hrs by immunoblot analysis relative to control; type: functional
Method in brief: (§2)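 Proteins run on SDS-PAGE, transferred to PVDF, blocked in 5% milk/PBS, primary antibody overnight at 4 °C (cleaved PARP, Bax, Bcl-2), secondary 1 h at room temperature. Reprobed for β-actin; densitometry corrected for loading.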

[5] = test system: MCF7; assay: Anticlonogenic activity against human MCF7 cells assessed as proportion of colony forming cells at 11.6 uM incubated for 24 hrs followed by recovery period of 2 weeks by culturing cells in drug-free medium by crystal violet staining based assay relative to control; type: functional
Method in brief: (§3)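 Cells (1 × 10⁶) plated, after 24 h given fresh medium with derivative at 1, 2, 3 or 4 μg mL⁻¹ for 24 h; then trypsinized, counted, 8 × 10² replated into two plates in compound-free medium. After 2 weeks fixed with 6.0% glutaraldehyde, stained with 0.5% crystal violet; colonies of ≥50 cells counted. Mean ± SE of three experiments in duplicate.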

[6] = test system: PC-3; assay: Anticlonogenic activity against human PC3 cells assessed as proportion of colony forming cells at 11.6 uM incubated for 24 hrs followed by recovery period of 2 weeks by culturing cells in drug-free medium by crystal violet staining based assay relative to control; type: functional; method in brief: as §3
[7] = test system: PC-3; assay: Antiproliferative activity against human PC3 cells assessed as reduction in cell viability after 48 hrs by MTT assay; type: functional, cell-based; conditions: PC-3, 48 h; method in brief: as §1
[8] = test system: MCF7; assay: Antiproliferative activity against human MCF7 cells assessed as reduction in cell viability at 8.7 uM after 24 hrs in presence of 10 uM Na+/H+ exchange inhibitor, amiloride by MTT assay; type: functional, cell-based
[9] = test system: MCF7; assay: Induction of apoptosis in human MCF7 cells assessed as increase in Bax level at 8.7 uM after 24 hrs by immunoblot analysis relative to control; type: functional; method in brief: as §2
[10] = test system: HeLa; assay: Induction of cell cycle arrest in human HeLa cells assessed as accumulation of cells at G0/G1 phase 2.9 to 8.7 uM after 24 hrs by propidium iodide staining based flow cytometric analysis (reference value: 44%); type: functional
[11] = test system: MCF7; assay: Induction of vacuolization in human MCF7 cells at 8.7 uM after 24 hrs in presence of 0.5 uM actin dynamics inhibitor, cytochalasin-D by light microscopic analysis; type: functional, cell-based
[12] = test system: HeLa; assay: Antiproliferative activity against human HeLa cells assessed as reduction in cell viability after 48 hrs by MTT assay; type: functional, cell-based; conditions: Homo sapiens, HeLa, 48 h; method in brief: as §1
[13] = test system: HeLa; assay: Antiproliferative activity against human HeLa cells assessed as reduction in cell viability after 24 hrs by MTT assay; type: functional, cell-based; method in brief: as §1
[14] = test system: MCF7; assay: Induction of cytoplasmic vacuolization in human MCF7 cells at 8.7 uM after 24 to 48 hrs by TEM analysis; type: functional, cell-based
Method in brief: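 MCF-7 cells (2 × 10⁵) attached overnight, then exposed to 8.7 μM derivative or DMSO for 24 or 48 h at 37 °C. Fixed in ice-cold 2.5% fixative; ultrathin 45 nm sections stained with uranyl acetate and lead citrate, imaged by TEM at 1650×.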

[15] = test system: MCF7; assay: Antiproliferative activity against human MCF7 cells assessed as reduction in cell viability at 8.7 uM after 24 hrs in presence of 0.5 uM actin dynamics inhibitor, cytochalasin-D by MTT assay; type: functional, cell-based
[16] = test system: MCF7; assay: Induction of cell cycle arrest in human MCF7 cells assessed as accumulation of cells at G2/M phase at 2.9 uM after 24 hrs by Propidium iodide staining based flow cytometric analysis (reference value: 27 +/- 2.97%); type: functional
[17] = test system: MCF7; assay: Induction of apoptosis in human MCF7 cells at 2.9 uM after 48 hrs by Annexin-V/7-AAD staining based flow cytometric analysis relative to control; type: functional
Method in brief: (§4)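 MCF-7 cells treated 48 h, stained with annexin V and 7-AAD (Muse annexin V and dead cell kit), and apoptotic and necrotic fractions counted by flow cytometry. Mean ± SE of three independent experiments; ANOVA with Bonferroni post hoc test.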

[18] = test system: HeLa; assay: Anticlonogenic activity against human HeLa cells assessed as proportion of colony forming cells at 11.6 uM incubated for 24 hrs followed by recovery period of 2 weeks by culturing cells in drug-free medium by crystal violet staining based assay relative to control; type: functional; method in brief: as §3
[19] = test system: MCF7; assay: Antiproliferative activity against human MCF7 cells assessed as reduction in cell growth in presence of early autophagy inhibitor, wortmannin by MTT assay; type: functional, cell-based
[20] = test system: HeLa; assay: Cell cycle arrest in human HeLa cells assessed as reduction in cell population at G2/M phase at 2.9 to 8.7 uM after 24 hrs by propidium iodide staining based flow cytometric analysis; type: functional
[21] = test system: MCF7; assay: Induction of cell cycle arrest in human MCF7 cells assessed as accumulation of cells at G0/G1 phase at 2.9 uM after 24 hrs by Propidium iodide staining based flow cytometric analysis (reference value: 47.8 +/- 0.42%); type: functional
[22] = test system: MCF7; assay: Antiproliferative activity against human MCF7 cells assessed as reduction in cell viability at 8.7 uM after 24 hrs in presence of 50 uM dynamin inhibitor, dynasore by MTT assay relative to control; type: functional, cell-based
[23] = test system: MCF7; assay: Antiproliferative activity against human MCF7 cells assessed as reduction in cell viability after 24 hrs by MTT assay; type: functional, cell-based; conditions: MCF7, 24 h; method in brief: as §1
[24] = test system: MCF7; assay: Induction of endocytosis in human MCF7 cells at 2.9 to 8.7 uM after 24 hrs by lucifer yellow staining based fluorescence microscopic analysis; type: functional, cell-based
Method in brief: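 MCF-7 cells treated 24 h with 2.9 or 8.7 μM derivative, stained with 75 μM Lucifer Yellow, washed, and examined by fluorescence microscopy at 1000×.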

[25] = test system: MCF7; assay: Induction of apoptosis in human MCF7 cells assessed as increase in cleaved PARP level at 2.9 uM after 24 hrs by immunoblot analysis relative to control; type: functional; method in brief: as §2
[26] = test system: MCF7; assay: Induction of apoptosis in human MCF7 cell at 8.7 uM after 48 hrs by Annexin-V/7-AAD staining based flow cytometric analysis relative to control; type: functional; method in brief: as §4
[27] = test system: MCF7; assay: Antiproliferative activity against human MCF7 cells assessed as reduction in cell viability after 48 hrs by MTT assay; type: functional, cell-based; conditions: Homo sapiens, MCF7, 48 h; method in brief: as §1
[28] = test system: MCF7; assay: Induction of apoptosis in human MCF7 cells assessed as increase in cleaved PARP level at 8.7 uM after 24 hrs by immunoblot analysis relative to control; type: functional; method in brief: as §2

IC50 [7] [nM]	IC50 [12] [nM]	IC50 [13] [nM]	Compound	IC50 [1] [nM]	Activity [2] [%]	Activity [3]	fold change (FC) [4]	Activity [5] [%]	Activity [6] [%]	inhibition [8]	fold change (FC) [9]	Activity [10]	Activity [11]	Activity [14]	inhibition [15]	Activity [16] [%]	fold change (FC) [17]	Activity [18] [%]	inhibition [19]	Activity [20]	further results
3100	1000	1000	CC(=O)c1c(O)c(C)c(O)c2c1OC1=Cc3onc(C)c3C(=O)[C@]12C	3000	14.65	inactive	1.3	<50	<50	Active	2.1	51 - 65%	Active	Active	Active	16.4	2	<50	Active	Active	Activity [21]: 70.25%; inhibition [22]: Active; IC50 [23]: 3200 nM; Activity [24]: Active; fold change (FC) [25]: 4.4; fold change (FC) [26]: 3; IC50 [27]: 2500 nM; fold change (FC) [28]: 4.1
2800	1000	1000	CC(=O)c1c(O)c(C)c(O)c2c1OC1=Cc3onc(C)c3C(=O)C12C (racemic)	5900	14.02	inactive	1.02	<50	<50	Active	1.1	51 - 65%	Active	Active	Active	16.2	2	<50	Active	Active	Activity [21]: 71.85%; inhibition [22]: Active; IC50 [23]: 3100 nM; Activity [24]: Active; fold change (FC) [25]: 3.6; fold change (FC) [26]: 3; IC50 [27]: 2900 nM; fold change (FC) [28]: 4.5
